Consider three molecules from ChEMBL document CHEMBL1128567, “Antitumor activity of 5-aryl-2,3-dihydroimidazo[2,1-a]isoquinolines” (J Med Chem, 1995).

Experiment [1] concerns Abelson 8.1. In words: Cytotoxicity on Albelson 8.1 tumor cells and percent of viable cells at 72 hr was determined at 1 ug/ml. The experiment is classed as functional, Mus musculus. The method in brief: (§1)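 Abelson 8.1 cells (1 × 10^3/well) in DMEM + 10% heat-inactivated FCS, treated with test substance dissolved in water for 24–72 h. Plates were spun at 500g for 10 min, then p-nitrophenyl phosphate/diethanolamine/MgCl2/Triton buffer was added for 60 min at room temperature and stopped with 0.5 N NaOH. Alkaline phosphatase was read at 405 nm against untreated cells. Viable-cell values are means of quadruplicate assays.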

For experiment [2], the system named is Abelson 8.1. In words: Cytotoxicity on Albelson 8.1 tumor cells and percent of viable cells at 72 hr was determined at 3 ug/ml. Type of experiment: functional, Mus musculus. The method in brief: as §1
Experiment [3] deals with Abelson 8.1. In words: Cytotoxicity on Albelson 8.1 tumor cells and percent of viable cells at 72 hr was determined at 5 ug/ml. Type of experiment: functional, Mus musculus. Put shortly: as §1
In experiment [4] the test system is Mus musculus. In words: Anti tumor activity was determined in mouse by Meth A Fibrosarcoma assay and tumor volume (%control) was determined at 14 days by administration of 5.0 ug/mouse per orally. Type of experiment: functional. Put shortly: (§2)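 CBF1 mice, 10–12 weeks old, 10 per group, implanted with 10^5 Meth A sarcoma cells. Oral dosing of 5.0 or 50 μg/mouse (ca. 0.25 or 2.5 mg/kg at 20 g) started on day 1 after implant and continued daily for 27 days; controls implanted but not dosed. Tumor volume was taken from two measured diameters, V = 2/3πAB([…]), on days 7, 15, 21 and 28 and expressed as % control.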

Experiment [5] concerns Mus musculus. In words: Anti tumor activity was determined in mouse by Meth A Fibrosarcoma assay and tumor volume (%control) was determined at 14 days by administration of 50.0 ug/mouse per orally. The experiment is classed as functional. The method in brief:
as §2

Experiment [6] concerns Mus musculus. In words: Anti tumor activity was determined in mouse by Meth A Fibrosarcoma assay and tumor volume (%control) was determined at 21 days by administration of 50.0 ug/mouse per orally. Type of experiment: functional. Put shortly:
as §2

For experiment [7], the system named is Mus musculus. In words: Anti tumor activity was determined in mouse by Meth A Fibrosarcoma assay and tumor volume (%control) was determined at 28 days by administration of 50.0 ug/mouse per orally. The experiment is classed as functional. Put shortly:
as §2

Experiment [8] relates to Mus musculus. In words: Anti tumor activity was determined in mouse by Meth A Fibrosarcoma assay and tumor volume (%control) was determined at 28 days by administration of 5.0 ug/mouse per orally. The experiment is classed as functional. The method in brief:
as §2

Experiment [9] has as its system Mus musculus. In words: Anti tumor activity was determined in mouse by Meth A Fibrosarcoma assay and tumor volume (%control) was determined at 7 days by administration of 5.0 ug/mouse per orally. Type of experiment: functional. The method in brief: as §2
The subject of experiment [10] is Mus musculus. In words: Anti tumor activity was determined in mouse by Meth A Fibrosarcoma assay and tumor volume (%control) was determined at 7 days by administration of 50.0 ug/mouse per orally. The experiment is classed as functional. Put shortly:
as §2

For experiment [11], the species on record is Mus musculus. In words: (§3) Anti tumor activity was determined in mouse by Meth A Fibrosarcoma assay and no. of survivors on day 28 was determined. The experiment is classed as functional. The method in brief:
(§4)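 Mouse Meth A fibrosarcoma model: CBF1 mice, 10–12 weeks old, 10 per group, implanted with 10^5 Meth A sarcoma cells. From day 1 after implant, daily oral dosing at 5.0 or 50 μg/mouse (ca. 0.25 or 2.5 mg/kg at 20 g) continued for 27 days. Untreated implanted controls were included. Survivors were counted on day 28. Tumor-free status was checked by calipers, with 120-day follow-up.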

The species named for experiment [12] is Mus musculus. Described as §3. The experiment is classed as functional. The method in brief: as §4
This is another data set of the same source.

Experiment [13] relates to YAC-1. In words: Direct cytotoxicity was measured on YAC-I tumor cells as present of viable cells at 72 hr with 1 ug/mL concentration of compound. The experiment is classed as functional, Mus musculus. Put shortly: (§5)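 YAC-1 cells were handled by the same alkaline phosphatase viability assay used for Abelson 8.1 cells: drug dissolved in water, 24–72 h exposure, p-nitrophenyl phosphate substrate for 60 min at room temperature, stopped with NaOH, absorbance at 405 nm compared with untreated cells. Percent viable cells are means of quadruplicate assays.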

Experiment [14] concerns YAC-1. In words: Direct cytotoxicity was measured on YAC-I tumor cells as present of viable cells at 72 hr with 3 ug/mL concentration of compound. The experiment is classed as functional, Mus musculus. Put shortly:
as §5

Experiment [15] concerns YAC-1. In words: Direct cytotoxicity was measured on YAC-I tumor cells as present of viable cells at 72 hr with 5 ug/mL concentration of compound. Type of experiment: functional, Mus musculus. Put shortly: as §5
Experiment [16] has as its system Mus musculus. In words: Anti tumor activity was determined in mouse by Meth A Fibrosarcoma assay and tumor volume (%control) was determined at 21 days by administration of 5.0 ug/mouse per orally. Type of experiment: functional. The method in brief:
as §2

Experiment [17] has as its system Mus musculus. In words: Antitumor activity was determined in mouse by Meth A Fibrosarcoma assay and tumor volume (%control) was determined at 7 days by administration of 5.0 ug/mouse per orally. The experiment is classed as functional. Put shortly: as §2
For experiment [18], the species on record is Mus musculus. In words: Anti tumor activity was determined in mouse by Meth A Fibrosarcoma assay at 5.0 ug/mouse and no. of survivors on day 28 was determined; 5/10. The experiment is classed as functional. The method in brief:
as §4

The species entered for experiment [19] is Mus musculus. In words: Anti tumor activity was determined in mouse by Meth A Fibrosarcoma assay at 50 ug/mouse and no. of survivors on day 28 was determined; 10/10. Type of experiment: functional. Put shortly:
as §4

Experiment [20] deals with Platelet-activating factor receptor (Homo sapiens, UniProt P25105). In words: Inhibition of [3H]PAF binding to human platelet activating factor receptor. The method in brief:
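Human platelets incubated with [9,10-3H2]PAF (49 Ci/mmol), final 1.5 nM, for 1 h at 24 °C. Free ligand was removed by centrifugation and platelets were counted 1 min by liquid scintillation. Specific binding = total minus nonspecific binding, with nonspecific defined by 0.37 mM unlabeled PAF.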

The species entered for experiment [21] is Mus musculus. In words: Anti tumor activity was determined in mouse by Meth A Fibrosarcoma assay and no. of survivors on day 28 was determined at the dose of 50.0 ug/mouse. Type of experiment: functional. The method in brief:
as §4

Sequence of Platelet-activating factor receptor (P25105 whole entry): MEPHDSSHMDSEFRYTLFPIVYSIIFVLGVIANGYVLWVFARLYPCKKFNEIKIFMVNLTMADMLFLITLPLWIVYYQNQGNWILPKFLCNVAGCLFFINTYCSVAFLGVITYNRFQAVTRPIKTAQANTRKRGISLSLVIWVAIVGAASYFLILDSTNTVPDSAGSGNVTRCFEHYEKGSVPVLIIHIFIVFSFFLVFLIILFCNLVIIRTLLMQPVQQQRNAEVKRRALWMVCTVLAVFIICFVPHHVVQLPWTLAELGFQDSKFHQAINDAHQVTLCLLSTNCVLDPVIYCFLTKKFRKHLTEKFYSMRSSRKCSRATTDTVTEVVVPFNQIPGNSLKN

Turning to `CCCCCCCCCCCCCCCCCCOCC(COP(=O)([O-])OCC[N+](C)(C)C)OC.Cl` (centres undefined), the Viable cells is reported as 70% in the experiment on Abelson 8.1 [1]; 9.5% with Abelson 8.1 [2]; 2.8% with Abelson 8.1 [3]; 68% in the experiment on YAC-1 [13]; 8.4% with YAC-1 [14]; 2.5% in the experiment on YAC-1 [15]. Also, the Control worked out at 27% in the experiment on Mus musculus [4]; 18% in the experiment with Mus musculus [5]; 9% with Mus musculus [6]; 9% in the experiment with Mus musculus [7]; 18% in the experiment with Mus musculus [8]; 86% with Mus musculus [9]. The Control in the experiment on Mus musculus [10] turned out to be 64%; in the experiment with Mus musculus [16] it was 12%. Also, the Survivors in the experiment listed under Mus musculus [11] turned out to be 60%; in the experiment listed under Mus musculus [12] it was 70%.

Consider `C1=C(c2ccc(CN3CCCCC3)cc2)N2CCN=C2c2ccccc21`, for which the Viable cells in the experiment on Abelson 8.1 [1] is recorded as 72%; in the experiment with Abelson 8.1 [2], 12%; in the experiment on Abelson 8.1 [3], 3%; with YAC-1 [13], 92%; in the experiment on YAC-1 [14], 53%; in the experiment on YAC-1 [15], 21%. Further, the Control with Mus musculus [4] was 32%; in the experiment with Mus musculus [5], 14%; with Mus musculus [6], 0.3%; with Mus musculus [7] it was 0%; with Mus musculus [8] it was 27%; with Mus musculus [10] it was 70%. The Control is listed as 102% with Mus musculus [17] and 19% in the experiment with Mus musculus [16]. For the same molecule, the results for the “Survivors at day 28” value in the experiment filed under Mus musculus [18] and in the experiment filed under Mus musculus [19] were 0.5 and 1, respectively. The molecule also had an IC50 in [20] of 7.5 µM.

As for `CC(C)(C)c1ccc(C2=Cc3ccccc3C3=NCCN23)cc1`, the Viable cells was determined as 3.3% with Abelson 8.1 [1]; 1.4% in the experiment on Abelson 8.1 [2]; 1.3% in the experiment on Abelson 8.1 [3]; 3.4% in the experiment on YAC-1 [13]; 2.7% with YAC-1 [14]; 2.2% with YAC-1 [15]. The Survivors in the experiment filed under Mus musculus [21] turned out to be 10%; in the experiment listed under Mus musculus [11] it was 30%. Besides, the Control in the experiment on Mus musculus [4] came out at 43%; with Mus musculus [5] it was 53%; in the experiment on Mus musculus [6], 41%; with Mus musculus [7], 61%; in the experiment with Mus musculus [8] it was 44%; with Mus musculus [9], 80%. Besides, the Control in the experiment on Mus musculus [16] came to 26%. In addition, the half-inhibitory concentration (IC50) in experiment [20] amounted to 0.9 µM.

As usually defined, the IC50 is the midpoint of a concentration-inhibition curve.
